Data reported in paper PMC8742645 (Clinical and Translational Science, 2021).
“And” between values parts separate entries of the source, which are not always exact repeats. Equal values may be shown once. Read-outs that look alike come from different tables or passages of the source. Marks after values point to notes of the source that are not given here.

How the values were obtained:
Caco-2 cells = experiment: Caco-2 permeability of remibrutinib; type: in vitro ADME; conditions: Caco-2, passive
Procedure, shortened: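 Human Caco-2 cell system, also used to test the compound as a substrate of ATP-binding cassette efflux transporters (P-gp). Passive apparent permeability (Papp, cm/s) was taken from these experiments to predict the fraction absorbed (Fa) in the PBPK model.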

P-gp = P-gp (Homo sapiens, UniProt P08183); experiment: Efflux transporter substrate assessment in Caco-2 cells; type: in vitro ADME
Sequence of P-gp (P08183 whole entry): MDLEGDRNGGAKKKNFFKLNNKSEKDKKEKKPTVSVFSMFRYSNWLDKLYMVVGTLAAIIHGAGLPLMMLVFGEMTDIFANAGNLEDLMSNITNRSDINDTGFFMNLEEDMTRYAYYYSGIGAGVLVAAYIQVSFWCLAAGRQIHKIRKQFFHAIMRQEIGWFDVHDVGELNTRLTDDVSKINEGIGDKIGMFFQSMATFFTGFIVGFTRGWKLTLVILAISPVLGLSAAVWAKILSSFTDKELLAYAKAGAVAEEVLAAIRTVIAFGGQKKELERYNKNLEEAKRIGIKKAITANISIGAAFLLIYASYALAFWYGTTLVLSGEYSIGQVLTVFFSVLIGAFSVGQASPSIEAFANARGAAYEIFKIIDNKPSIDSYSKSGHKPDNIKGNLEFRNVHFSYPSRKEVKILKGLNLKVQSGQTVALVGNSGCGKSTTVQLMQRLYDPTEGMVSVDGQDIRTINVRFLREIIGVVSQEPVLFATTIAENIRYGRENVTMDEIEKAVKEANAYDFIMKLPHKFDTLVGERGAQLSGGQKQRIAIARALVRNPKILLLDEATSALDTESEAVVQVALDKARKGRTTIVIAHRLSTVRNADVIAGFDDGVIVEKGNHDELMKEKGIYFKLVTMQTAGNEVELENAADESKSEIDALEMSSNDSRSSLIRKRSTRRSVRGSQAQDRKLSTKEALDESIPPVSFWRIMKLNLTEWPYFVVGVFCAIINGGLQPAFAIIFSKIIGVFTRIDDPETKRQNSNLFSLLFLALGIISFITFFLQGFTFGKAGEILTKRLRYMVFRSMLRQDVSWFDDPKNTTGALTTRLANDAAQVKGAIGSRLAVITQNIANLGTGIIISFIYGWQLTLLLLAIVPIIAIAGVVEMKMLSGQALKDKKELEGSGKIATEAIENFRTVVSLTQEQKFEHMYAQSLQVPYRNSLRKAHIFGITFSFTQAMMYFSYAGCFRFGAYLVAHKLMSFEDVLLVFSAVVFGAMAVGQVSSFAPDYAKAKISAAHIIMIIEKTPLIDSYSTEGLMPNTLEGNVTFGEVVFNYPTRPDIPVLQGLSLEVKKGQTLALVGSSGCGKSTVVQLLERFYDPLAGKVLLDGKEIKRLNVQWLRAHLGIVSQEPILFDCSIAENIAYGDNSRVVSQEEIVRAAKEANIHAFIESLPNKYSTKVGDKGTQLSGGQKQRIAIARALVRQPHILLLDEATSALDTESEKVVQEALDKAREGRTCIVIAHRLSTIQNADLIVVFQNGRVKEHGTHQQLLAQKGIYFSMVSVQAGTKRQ

[1] = tested on: hepatic uptake transporters; experiment: Cellular uptake in suspensions of cryo-preserved human hepatocytes; type: in vitro ADME; conditions: suspended human hepatocytes
human liver microsomes = experiment: Oxidative metabolism kinetics in pooled HLM; type: in vitro ADME
CYP3A4 = CYP3A4 (Homo sapiens, UniProt P08684); type: in vitro ADME
Sequence of CYP3A4 (P08684 whole entry): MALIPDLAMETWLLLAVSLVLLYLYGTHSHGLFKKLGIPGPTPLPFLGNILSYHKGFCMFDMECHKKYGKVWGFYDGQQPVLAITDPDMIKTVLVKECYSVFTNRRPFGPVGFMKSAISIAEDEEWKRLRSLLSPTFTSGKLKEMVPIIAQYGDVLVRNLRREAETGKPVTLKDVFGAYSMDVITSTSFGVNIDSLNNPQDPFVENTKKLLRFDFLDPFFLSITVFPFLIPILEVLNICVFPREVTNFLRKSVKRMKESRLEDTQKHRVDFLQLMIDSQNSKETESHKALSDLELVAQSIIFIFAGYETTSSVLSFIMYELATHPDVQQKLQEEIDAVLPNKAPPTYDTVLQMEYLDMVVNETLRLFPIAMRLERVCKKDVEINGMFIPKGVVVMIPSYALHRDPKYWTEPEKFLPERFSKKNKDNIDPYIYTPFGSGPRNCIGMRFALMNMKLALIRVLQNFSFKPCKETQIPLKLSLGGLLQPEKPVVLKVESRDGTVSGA

CYP2C19 = CYP2C19 (Homo sapiens, UniProt P33261); experiment: Recombinant human CYP enzyme kinetics; type: in vitro ADME
Sequence of CYP2C19 (P33261 whole entry): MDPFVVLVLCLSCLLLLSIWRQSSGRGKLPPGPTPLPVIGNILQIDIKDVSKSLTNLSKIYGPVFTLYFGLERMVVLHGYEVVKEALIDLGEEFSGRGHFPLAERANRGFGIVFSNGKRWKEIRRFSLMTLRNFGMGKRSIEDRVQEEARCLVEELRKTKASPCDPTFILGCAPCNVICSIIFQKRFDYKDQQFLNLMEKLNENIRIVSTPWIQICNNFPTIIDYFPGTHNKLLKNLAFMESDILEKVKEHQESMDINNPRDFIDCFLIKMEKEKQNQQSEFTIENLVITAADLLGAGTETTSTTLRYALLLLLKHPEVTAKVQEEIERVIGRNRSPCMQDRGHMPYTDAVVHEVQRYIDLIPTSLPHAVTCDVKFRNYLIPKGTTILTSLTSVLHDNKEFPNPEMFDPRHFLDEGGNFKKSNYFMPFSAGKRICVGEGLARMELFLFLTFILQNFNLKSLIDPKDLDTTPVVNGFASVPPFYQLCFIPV

CYP3A5 = CYP3A5 (Homo sapiens, UniProt P20815); experiment: Recombinant human CYP enzyme kinetics; type: in vitro ADME
Sequence of CYP3A5 (P20815 whole entry): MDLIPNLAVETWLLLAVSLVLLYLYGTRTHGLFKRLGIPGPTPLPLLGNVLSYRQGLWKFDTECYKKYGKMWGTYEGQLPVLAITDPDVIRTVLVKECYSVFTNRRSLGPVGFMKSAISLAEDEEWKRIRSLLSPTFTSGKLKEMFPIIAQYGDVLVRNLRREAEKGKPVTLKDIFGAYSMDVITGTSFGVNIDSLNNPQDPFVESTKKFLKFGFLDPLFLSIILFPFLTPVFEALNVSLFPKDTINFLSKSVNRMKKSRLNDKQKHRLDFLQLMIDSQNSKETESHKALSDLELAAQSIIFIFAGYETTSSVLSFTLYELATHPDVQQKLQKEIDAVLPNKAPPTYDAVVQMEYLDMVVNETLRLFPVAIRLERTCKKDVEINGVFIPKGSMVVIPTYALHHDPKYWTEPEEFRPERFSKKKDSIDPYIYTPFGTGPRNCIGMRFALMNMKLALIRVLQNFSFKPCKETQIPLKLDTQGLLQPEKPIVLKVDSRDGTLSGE

CYP2B6 = target: T1, CYP2B6 (Homo sapiens, UniProt P20813); experiment: Recombinant human CYP enzyme kinetics; type: in vitro ADME
T1 sequence (P20813 1-491): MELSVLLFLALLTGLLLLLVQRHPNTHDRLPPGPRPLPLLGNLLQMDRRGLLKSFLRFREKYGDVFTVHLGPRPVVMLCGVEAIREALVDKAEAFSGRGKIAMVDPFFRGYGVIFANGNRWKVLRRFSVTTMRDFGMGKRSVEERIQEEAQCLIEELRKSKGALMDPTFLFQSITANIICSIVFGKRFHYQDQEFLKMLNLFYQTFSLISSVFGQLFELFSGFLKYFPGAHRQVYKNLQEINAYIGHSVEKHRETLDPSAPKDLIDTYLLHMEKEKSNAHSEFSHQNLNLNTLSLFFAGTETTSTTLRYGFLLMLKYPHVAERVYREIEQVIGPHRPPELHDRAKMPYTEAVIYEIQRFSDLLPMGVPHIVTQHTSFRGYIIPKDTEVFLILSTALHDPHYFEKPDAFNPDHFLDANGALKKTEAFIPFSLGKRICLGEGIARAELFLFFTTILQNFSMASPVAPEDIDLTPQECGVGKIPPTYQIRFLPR

CYP3A4/5 = experiment: Correlation analysis with HLM from 16 individual donors; type: in vitro ADME, human
[2] = type: in vivo, human; conditions: for Vd: 100 µg; for half-life / Tmax: whole blood; for half-life: t 1/2, arithmetic mean; for Tmax: po
Procedure, shortened: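 Healthy adults, open-label single-sequence three-period crossover. Oral doses: 50 mg alone (day 3, 1 h after 240 ml 10% glucose), 20 mg 1 h after 240 ml grapefruit juice, and 20 mg 1 h after the second ritonavir 100 mg dose. Stable-isotope-labelled i.v. microtracer 100 µg given 2 h post-oral in periods 1 and 3. Blood measured by LC-MS/MS; dose-normalised; mixed-ANOVA geometric mean ratios.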

[3] = Clinical DDI study: safety; type: in vivo, human
[4] = Single and multiple ascending dose study, observed PK; type: in vivo, human
[5] = DDI trial with CYP450 enzyme substrate cocktail, steady state; ref unpublished data, Schiller, Huth, Schuhler, Drollmann, Kaul, Woessner, et al. 2021; cited from earlier work
[6] = rat in vivo; ref data on file, Novartis; cited from earlier work
[7] = i.v., Period 1 remibrutinib alone day 3, Geo-mean (%CV)
[8] = i.v., Period 3 remibrutinib + ritonavir, Geo-mean (%CV)
[9] = oral, Period 1 alone 50 mg Day 3, Mean (SD)
[10] = oral, Period 2 20 mg + GFJ Day 5, Mean (SD)
[11] = oral, Period 3 20 mg + RTV Day 7, Mean (SD)
[12] = p.o., Period 1 remibrutinib alone, adjusted Geo-mean, 90% CI
[13] = p.o., Period 2 remibrutinib + grapefruit juice, adjusted Geo-mean, 90% CI
[14] = p.o., Period 3 remibrutinib + ritonavir, adjusted Geo-mean, 90% CI
[15] = p.o., grapefruit juice vs alone, Geo mean ratio, 90% CI
[16] = p.o., ritonavir vs alone, Geo-mean ratio, 90% CI

SMILES: C=CC(=O)N(C)CCOc1c(N)ncnc1-c1cc(F)cc(NC(=O)c2ccc(C3CC3)cc2F)c1C [remibrutinib]
- passive permeability (Papp) (Caco-2 cells): 16.5 10^-6 cm/s
- P-gp substrate (P-gp): identified as a P‐gp substrate
- uptake clearance with inhibitors of hepatic uptake transporters [1]: not affected
- apparent intrinsic affinity (Kmapp) (human liver microsomes): 5.43 µM
- maximal rate of metabolism (Vmax) (human liver microsomes): 560.7 pmol/min/mg protein
- Vmax (CYP3A4; CYP3A4): 16.3 pmol/min/pmol CYP
- Km (CYP3A4; read-out: Km,u, CYP3A4, unbound): 1.51 µM
- fm,CYP (contribution to oxidative hepatic metabolism) (CYP2C19): 1%
- fm,CYP (contribution to oxidative hepatic metabolism) (CYP3A5): 0.8%
- fm,CYP (contribution to oxidative hepatic metabolism) (CYP2B6): 0.3%
- correlation of metabolism rate with CYP3A4/5 activity, R (CYP3A4/5; midazolam): 0.989
- correlation of metabolism rate with CYP3A4/5 activity, R (CYP3A4/5; testosterone): 0.986
- F (absolute bioavailability) ([2]; Observed mean): 33.8 ± 11.5%
- F inhibited ([2]; Observed mean, bioavailability in the presence of ritonavir): 80.9% and 80.9 ± 11.5%
- Fg ([2]; Observed mean, from grapefruit juice AUC ratio): 78.9% and 78.9 ± 15.6%
- Fa ([2]; Observed, calculated Fa = F/Fg/Fh): 86.9% and 86.9^e %
- Fh ([2]; Observed, calculated Fh = AUCratio,iv/(AUCratio,po * Fg), ritonavir DDI study): 49.3^d %
- fm (CYP3A4) ([2]; Observed, from i.v. exposure increase with ritonavir): 40%
- CYP3A4-mediated hepatic first-pass metabolism (100%-Fh) ([2]; calculated): 50.7%
- product of Fg and Fh ([2]; calculated / clinically determined values): 39%
- Vd ([2]; human, blood, intravenous): 0.81 ± 0.22 L/kg
- Vd ([2]; human, blood, iv): 63.1 L
- clearance ([2]; human, blood, iv, 0.1 mg): 1170 mL/min
- systemic CL as share of hepatic blood flow (87 L/h) ([2]; human, in vivo): ~ 80%
- half-life ([2]; human, oral, 50 mg, remibrutinib alone): 6.58 h
- half-life ([2]; human, oral, with RTV): 12.1 h
- half-life ([2]; human, oral, with grapefruit juice): 7.13 h
- Tmax ([2]; human, 50 mg, median, remibrutinib alone): 1 h
- Tmax ([2]; human, 50 mg, minimum-maximum, remibrutinib alone): 0.5 to 2.5 h
- Tmax ([2]; human, median, with RTV): 0.72 h
- Tmax ([2]; human, median, with grapefruit juice): 0.73 h
- Tmax ([2]; human, minimum-maximum, with RTV): 0.5 to 1.5 h
- Tmax ([2]; human, minimum-maximum, with grapefruit juice): 0.5 to 2 h
- AUC0-24 h norm by dose [2, 7]: 14.2 (21.8%) h*ng/ml/mg
- AUCinf norm by dose [2, 7]: 14.5 (17.9%) h*ng/ml/mg
- AUClast norm by dose [2, 7]: 13.9 (22.3%) h*ng/ml/mg
- AUC0-24 h norm by dose [2, 8]: 23.8 (31.0%) h*ng/ml/mg
- AUCinf norm by dose [2, 8]: 24.8 (33.3%) h*ng/ml/mg
- AUClast norm by dose [2, 8]: 23.5 (31.0%) h*ng/ml/mg
- AUC0-24 h norm by dose, Ratio period 3 / period 1 ([2]; i.v., ritonavir vs alone): 1.67
- AUCinf norm by dose, Ratio period 3 / period 1 ([2]; i.v., ritonavir vs alone): 1.70
- AUClast norm by dose, Ratio period 3 / period 1 ([2]; i.v., ritonavir vs alone): 1.68
- Cmax norm by dose, Ratio period 3 / period 1 ([2]; i.v., ritonavir vs alone): 0.89
- AUC0-24 h norm by dose [2, 9]: 4.89 ng·h/mL/mg
- Cmax norm by dose [2, 9]: 2.77 ng/mL/mg
- AUC0-24 h norm by dose [2, 10]: 6.28 ng·h/mL/mg
- Cmax norm by dose [2, 10]: 3.27 ng/mL/mg
- AUC0-24 h norm by dose [2, 11]: 20.3 ng·h/mL/mg
- Cmax norm by dose [2, 11]: 9.00 ng/mL/mg
- AUC0-24 h norm by dose [2, 12]: 4.49 (3.83, 5.26) h*ng/ml/mg
- AUCinf norm by dose [2, 12]: 4.66 (3.92, 5.54) h*ng/ml/mg
- AUClast norm by dose [2, 12]: 4.37 (3.73, 5.13) h*ng/ml/mg
- Cmax norm by dose [2, 12]: 2.45 (1.99, 3.02) ng/ml/mg
- AUC0-24 h norm by dose [2, 13]: 5.80 (4.95, 6.80) h*ng/ml/mg
- AUCinf norm by dose [2, 13]: 5.98 (4.97, 7.19) h*ng/ml/mg
- AUClast norm by dose [2, 13]: 5.80 (4.93, 6.81) h*ng/ml/mg
- Cmax norm by dose [2, 13]: 3.03 (2.45, 3.75) ng/ml/mg
- AUC0-24 h norm by dose [2, 14]: 19.2 (16.4, 22.5) h*ng/ml/mg
- AUCinf norm by dose [2, 14]: 20.1 (16.9, 23.8) h*ng/ml/mg
- AUClast norm by dose [2, 14]: 19.7 (16.7, 23.1) h*ng/ml/mg
- Cmax norm by dose [2, 14]: 8.15 (6.59, 10.1) ng/ml/mg
- AUCinf norm by dose, Ratio period 2 / period 1 [2, 15]: 1.28 (1.09, 1.51)
- AUClast norm by dose, Ratio period 2 / period 1 [2, 15]: 1.33 (1.19, 1.47)
- AUCinf norm by dose, Ratio period 3 / period 1 [2, 16]: 4.31 (3.76, 4.94)
- AUClast norm by dose, Ratio period 3 / period 1 [2, 16]: 4.50 (4.05, 4.99)
- tolerability ([3]; alone, with grapefruit juice, or with RTV, healthy participants): well‐tolerated
- SAEs, deaths, high-grade AEs ([3]; during the trial): No SAEs, deaths, or AEs of high‐grade severity
- clinical laboratory evaluations, vital signs, ECG ([3]; except isolated AE of mildly increased white blood cell count in one participant): no clinically relevant changes
- AEs rated grade 1 of all AEs ([3]; occurring in 5 [29.4%] participants): 13/14
- AUC ratio day 12 to day 1 ([4]; declining over dose range 10-600 mg (TMDD effect)): 4.86 to 1.14
- fractional contribution of renal excretion to elimination ([4]; humans): about 1.8%
- observed AUCtau [5]: 916 ng·h/mL
- observed Cmax [5]: 334 ng/mL
- excretion of unchanged remibrutinib into the bile [6]: 0.4 % of the dose
